Reference: ChEMBL document CHEMBL2062418, “C3-heteroaroyl cannabinoids as photolabeling ligands for the CB2 cannabinoid receptor” (Bioorg Med Chem Lett, 2012)

Columns and labels:
[1] = biological target: Cannabinoid receptor 2 (Homo sapiens, UniProt P34972); assay: Displacement of [3H]CP-55,940 from human CB2 receptor expressed in HEK293 cells; assay type: cell-based
Method in brief: (§1)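 Competition binding with [3H]CP-55,940 on rat brain membranes (CB1) or on membranes from HEK293 cells expressing mouse or human CB2. Screened first at two points in triplicate. Where that screen gave Ki below 1000 nM, Ki was taken from one 8-point experiment run in triplicate.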

[2] = biological target: Cannabinoid receptor 2 (Mus musculus, UniProt P47936); assay: Displacement of [3H]CP-55,940 from mouse CB2 receptor expressed in HEK293 cells; assay type: cell-based; method in brief: as §1
[3] = biological target: Cannabinoid receptor 1 (Rattus norvegicus, UniProt P20272); assay: Displacement of [3H]CP-55,940 from rat brain CB1 receptor; method in brief: as §1
[4] = Selectivity ratio of Ki for rat CB1 receptor to Ki for mouse CB2 receptor
[5] = biological target: Cannabinoid receptor 2 (Mus musculus) (UniProt P47936); details: HEK293, 342 nM
Chain of Cannabinoid receptor 2 (Mus musculus) (P47936 whole entry): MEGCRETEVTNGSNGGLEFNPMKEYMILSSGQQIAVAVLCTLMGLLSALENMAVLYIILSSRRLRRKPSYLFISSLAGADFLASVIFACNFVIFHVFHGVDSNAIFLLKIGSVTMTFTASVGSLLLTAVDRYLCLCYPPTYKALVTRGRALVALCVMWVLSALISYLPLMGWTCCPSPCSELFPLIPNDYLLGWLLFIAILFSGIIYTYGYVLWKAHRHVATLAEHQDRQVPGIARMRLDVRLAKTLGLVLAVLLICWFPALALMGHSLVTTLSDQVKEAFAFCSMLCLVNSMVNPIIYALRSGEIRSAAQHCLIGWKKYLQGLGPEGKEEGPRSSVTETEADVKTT

Chain of Cannabinoid receptor 1 (P20272 whole entry): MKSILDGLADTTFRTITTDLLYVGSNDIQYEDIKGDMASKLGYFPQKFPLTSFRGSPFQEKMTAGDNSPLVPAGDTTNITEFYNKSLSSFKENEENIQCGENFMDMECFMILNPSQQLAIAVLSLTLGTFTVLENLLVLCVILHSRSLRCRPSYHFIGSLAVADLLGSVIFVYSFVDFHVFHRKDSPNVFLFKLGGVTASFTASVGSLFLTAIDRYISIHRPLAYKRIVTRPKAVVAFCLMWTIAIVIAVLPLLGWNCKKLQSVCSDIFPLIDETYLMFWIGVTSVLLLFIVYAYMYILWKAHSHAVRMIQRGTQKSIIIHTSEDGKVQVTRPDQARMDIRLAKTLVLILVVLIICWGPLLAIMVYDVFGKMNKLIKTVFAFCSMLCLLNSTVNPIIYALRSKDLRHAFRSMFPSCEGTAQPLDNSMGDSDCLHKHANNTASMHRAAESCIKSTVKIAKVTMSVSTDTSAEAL
Chain of Cannabinoid receptor 2 (Homo sapiens, UniProt P34972) (P34972 whole entry): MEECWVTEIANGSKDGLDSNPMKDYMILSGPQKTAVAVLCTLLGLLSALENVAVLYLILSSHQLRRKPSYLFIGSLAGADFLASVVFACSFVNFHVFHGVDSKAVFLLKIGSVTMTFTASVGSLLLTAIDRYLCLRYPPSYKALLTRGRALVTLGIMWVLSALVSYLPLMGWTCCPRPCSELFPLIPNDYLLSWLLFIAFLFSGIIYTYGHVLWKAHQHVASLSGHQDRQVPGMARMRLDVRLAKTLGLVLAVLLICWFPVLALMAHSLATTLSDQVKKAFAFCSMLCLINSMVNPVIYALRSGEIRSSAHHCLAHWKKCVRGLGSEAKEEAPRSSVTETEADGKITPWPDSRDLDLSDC
Chain of Cannabinoid receptor 2 (Mus musculus, UniProt P47936) (P47936 whole entry): as the sequence (P47936 whole entry) above

SMILES | Ki [1] [nM] | Ki [2] [nM] | Ki [3] [nM] | Ratio Ki [4] | Bmax [5] [%]
CC1(C)Oc2cc(C(=O)c3c[nH]c4ccccc34)cc(O)c2[C@@H]2C[C@H](O)CC[C@H]21 | 159 | 60.4 | 1050 | 17 | –
CC1(C)Oc2cc(C(=O)c3cc4ccccc4o3)cc(O)c2[C@@H]2C[C@H](O)CC[C@H]21 | 209 | 163 | 1360 | – | –
CC1(C)Oc2cc(C(=O)c3cccc(F)c3)cc(O)c2[C@@H]2C[C@H](O)CC[C@H]21 | – | 370 | 460 | – | –
CC1(C)Oc2cc(C(=O)c3cccc(C(F)(F)F)c3)cc(O)c2[C@@H]2C[C@H](O)CC[C@H]21 | 37.3 | 45.8 | 61.7 | – | –
CC1(C)Oc2cc(C(=O)c3ccsc3)cc(O)c2[C@@H]2C[C@H](O)CC[C@H]21 | 1550 | 525 | 1040 | – | –
CC1(C)Oc2cc(C(=O)c3ccoc3)cc(O)c2[C@@H]2C[C@H](O)CC[C@H]21 | – | > 1000 | > 1000 | – | –
CC1(C)Oc2cc(C(=O)c3cc4ccccc4s3)cc(O)c2[C@@H]2C[C@H](O)CC[C@H]21 | 113 | 152 | 157 | – | –
CC1(C)Oc2cc(C(=O)c3coc4ccccc34)cc(O)c2[C@@H]2C[C@H](O)CC[C@H]21 | 118 | 169 | 2880 | 17 | –
CC1(C)Oc2cc(C(=O)c3ccccn3)cc(O)c2[C@@H]2C[C@H](O)CC[C@H]21 | > 1000 | > 1000 | > 1000 | – | –
Cn1cc(C(=O)c2cc(O)c3c(c2)OC(C)(C)[C@@H]2CC[C@@H](O)C[C@@H]32)c2ccccc21 | 3010 | 406 | 3270 | – | –
CC1(C)Oc2cc(C(=O)c3cccnc3)cc(O)c2[C@@H]2C[C@H](O)CC[C@H]21 | > 1000 | > 1000 | > 1000 | – | –
CC1(C)Oc2cc(C(=O)c3cscn3)cc(O)c2[C@@H]2C[C@H](O)CC[C@H]21 | > 1000 | > 1000 | > 1000 | – | –
CC1(C)Oc2cc(C(=O)c3csc4ccccc34)cc(O)c2[C@@H]2C[C@H](O)CC[C@H]21 | 125 | 34.2 | 1250 | 37 | 67
CC1(C)Oc2cc(C(=O)c3cccs3)cc(O)c2[C@@H]2C[C@H](O)CC[C@H]21 | – | > 1000 | > 1000 | – | –
CC1(C)Oc2cc(C(=O)c3ccncc3F)cc(O)c2[C@@H]2C[C@H](O)CC[C@H]21 | – | > 1000 | > 1000 | – | –
CC1(C)Oc2cc(C(=O)c3ccccc3)cc(O)c2[C@@H]2C[C@H](O)CC[C@H]21 | 587 | 247 | 968 | – | –
CC1(C)Oc2cc(C(=O)c3ccco3)cc(O)c2[C@@H]2C[C@H](O)CC[C@H]21 | – | > 1000 | > 1000 | – | –
CC1(C)Oc2cc(C(=O)c3ccncc3)cc(O)c2[C@@H]2C[C@H](O)CC[C@H]21 | > 1000 | > 1000 | > 1000 | – | –
CC1(C)Oc2cc(C(=O)c3cncs3)cc(O)c2[C@@H]2C[C@H](O)CC[C@H]21 | – | > 1000 | > 1000 | – | –
